# Screening results from PubChem BioAssay.
# Sampled rows, rich in hits. Any-hit rate of the full collection: about 0.65%.
# TNAP act DEA – human TNAP enzyme activators, primary screen, biochemical, luminescent, intermediate phosphate acceptor level. Alkaline phosphatase, tissue-nonspecific isozyme (Homo sapiens), P05186. purified TNAP, CDP-star luminescence, 100 mM DEA, 30 min; stronger effect = higher value; scale: 0 levamisole-inhibited, 1 vehicle-only enzyme. activation factor at 20 µM. 64,000 tested, under 10 active. AID 813, 2007;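 active = activation factor of at least 2 at 20 µM, relative to controls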
# HePTP inh – inhibitors of human HePTP phosphatase, primary screen, biochemical, absorbance, leukemia target. Tyrosine-protein phosphatase non-receptor type 7 (Homo sapiens), P35236. actives 0.64% (n = 110,000). recombinant HePTP phosphatase activity, OD absorbance. inhibition, % at 20 µM; in the data active = inhibition above about 50%;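 note: plate controls were vehicle for no effect and reference inhibitor for full effect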
# Target sequence (P35236 whole entry, looked up): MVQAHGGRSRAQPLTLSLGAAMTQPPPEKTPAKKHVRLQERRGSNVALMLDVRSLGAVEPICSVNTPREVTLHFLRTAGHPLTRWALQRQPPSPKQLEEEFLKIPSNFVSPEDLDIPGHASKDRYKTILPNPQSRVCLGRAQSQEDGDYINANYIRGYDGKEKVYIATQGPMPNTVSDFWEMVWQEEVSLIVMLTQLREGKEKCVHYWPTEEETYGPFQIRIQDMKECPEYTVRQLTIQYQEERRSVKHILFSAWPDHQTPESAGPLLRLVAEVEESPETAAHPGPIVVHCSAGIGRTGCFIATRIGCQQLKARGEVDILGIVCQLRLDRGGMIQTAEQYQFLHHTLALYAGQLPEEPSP
# AP complement – alternative complement pathway inhibitors, primary screen, biochemical, ELISA, human serum, orthogonally pooled compounds | inhibition, % at 5 µM | AID 1235, 2008 | LPS-coated ELISA, C3 deposition; tested in compound mixtures | actives 0.08% (n = 62,000);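 active = inhibition above 30% in each of the two pooled mixtures holding the compound, so the lower value exceeds 30%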;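 note: 0% = serum in Mg-EGTA without compound and 100% = EDTA serum blank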
#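 Test system: human serum complement alternative pathway, C3 deposition onto LPS / Medium: Mg2+-EGTA GVB++ buffer containing human serum at 1:15 dilution / Probe or stimulus: Plate-bound LPS / Times: 1 h at 37 °C / Signal: ELISA with HRP anti-human C3 antibody, TMB substrate, absorbance 450 nm / Measure: percent inhibition / Repeats: two pool placements per compound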
# Numbers without * were called inactive; . = not tested or not shown.
SMILES,TNAP act DEA,HePTP inh,AP complement
O=C(O)c1ccc2c(c1)C1C=CCC1C(c1cccc([N+](=O)[O-])c1)N2 (centres undefined),.,102*,.
Nc1ccc(C(=O)O)c(O)c1,0.9,13,14
COc1cc(NC(=O)c2ccccc2)c(Cl)cc1NC(=O)c1cc2ccccc2cc1OC,.,8,.
CCCc1cc(C(=O)NC2CCCCC2)no1,1,-2,-7
CC(=O)c1ccc(-n2c(C)ccc2C)cc1,.,0,.
CCOc1cc(N2CCOCC2)c(OCC)cc1N,.,68*,.
CC1(C)C(=O)N(Cc2ccc([N+](=O)[O-])cc2)c2ccccc2N1C(=O)c1ccc(F)cc1,.,-5,.
Cc1ccc2[nH]c3nc(N/N=C/c4cccc(Cl)c4)nnc3c2c1,.,12,.
O=c1/c(=C\c2ccccc2C(F)(F)F)sc2nc3ccccc3n12,.,0,.
CCOC(=O)c1c(NC(=O)Cc2ccc(OC)cc2)sc(C(=O)Nc2ccccc2F)c1C,.,-8,.
CC1CCCN(CN2C(=O)C(=O)c3cc(Br)ccc32)C1 (centres undefined),.,-2,.
O=C(CC1S/C(=N\N=C\c2cccs2)NC1=O)Nc1ccccc1C(F)(F)F (centres undefined),.,5,.
O=C(Nc1nnc(CCOCCc2nnc(NC(=O)c3cccs3)s2)s1)c1cccs1,.,-12,.
O=C(CC1S/C(=N\N=C\c2cccs2)NC1=O)Nc1ccc(C(=O)O)cc1 (centres undefined),.,90*,.
COc1ccc(S(=O)(=O)N2CCN(Cc3cccn3C)CC2)cc1,.,4,.
O=C(O)c1cc(-c2ccc(/C=C/c3cc(C(F)(F)F)[nH]c(=O)n3)o2)ccc1Cl,.,65*,.
CC1=NN(c2ccccc2)C(=O)C1C=C1C(=O)NC(=O)NC1=O (centres undefined),.,-3,.
O=C1NC(=S)N/C1=C\c1ccc(-c2cccc([N+](=O)[O-])c2)o1,.,5,.
Cc1cccc(NC(=O)CCN2CCN(C/C=C/c3ccccc3)CC2)c1,1,1,27
O=C(COc1ccc2ccccc2c1)Nc1cccc(Br)c1,.,70*,.
CCC1CCc2c(sc(NC(=O)c3cc4ccccc4oc3=O)c2C#N)C1 (centres undefined),.,-17,.
Cc1cc(NC(=O)CSc2nnc3c4ccccc4n(C)c3n2)no1,.,9,.
Cc1nc(NC(=O)/C=C/c2ccc(F)cc2)sc1C,.,-5,.
O=S(CC(O)COc1ccc(Cl)cc1)c1ccccn1 (centres undefined),.,-6,.
Cc1cc(C)cc(N2C(=O)C3C(c4ccccc4Cl)OC4(C(=O)c5ccccc5C4=O)C3C2=O)c1 (centres undefined),.,-12,.
SMILES,TNAP act DEA,HePTP inh,AP complement
CC(C)Oc1ccccc1NC(=O)c1ccccc1SCc1ccc(F)cc1,.,92*,.
O=C(/C=C/c1ccco1)Nc1cccc([N+](=O)[O-])c1,.,62*,.
O=C(CC1S/C(=N\N=C\c2ccco2)NC1=O)Nc1cccc(Cl)c1Cl (centres undefined),.,9,.
COc1ccc(/C=N/NC(=O)c2[nH]c3ccc([N+](=O)[O-])cc3c2-c2ccccc2)cc1,.,8,.
Cc1c(OCC(=O)OCc2ccccc2)ccc2c3c(c(=O)oc12)CCCC3,.,5,.
Cc1cccc(NC(=O)CSc2nc(-c3ccccc3)c(-c3ccccc3)o2)c1C,.,-18,.
CCOC(=O)C1=C(C)N=c2s/c(=C\C=C\c3ccco3)c(=O)n2C1c1ccc(OC)cc1 (centres undefined),.,3,.
c1ccc(COc2cccc(OCc3ccccc3)c2)cc1,.,7,.
CC(C)n1c(SCCCc2ccccc2)nc2c1c(=O)[nH]c(=O)n2C,1,8,33*
Cc1ccc(/C=N\NC(=O)c2ccc(O)cc2)cc1,.,10,.
O=C(NC1CC2CCC1C2)C1CCN(S(=O)(=O)c2ccc(-c3nn[nH]n3)cc2)CC1 (centres undefined),0.9,4,31*
O=c1nc(/C=C/c2ccc(-c3ccc([N+](=O)[O-])cc3Cl)o2)cc(C(F)(F)F)[nH]1,.,10,.
O=C(c1sc2ccccc2c1Cl)N1CCC(Cc2ccccc2)CC1,.,8,.
C=CCN1C(=O)/C(=C\c2ccc(-c3ccc([N+](=O)[O-])cc3Br)o2)C(=O)NC1=S,.,98*,.
Cc1cc(C)c2c(c1)=C(c1sc(N)nc1O)C(=O)N=2,.,69*,.
Cc1ccc(C(C)C)c(OCC(=O)Nc2ccc3c(c2)OCO3)c1,.,-2,.
CCOc1cc(N2CCOCC2)c(OCC)cc1NC1=NCCCCC1,1,4,19
CC(=O)c1ccc(N2C(=O)c3ccc(Oc4ccc5c(c4)C(=O)N(c4ccc(C(C)=O)cc4)C5=O)cc3C2=O)cc1,.,6,.
O=C(O)c1ccc2c(c1)C(=O)N(c1ccc(-c3nc4ccccc4c(=O)o3)cc1)C2=O,.,15,.
CCCc1cc(C(=O)NC2CCCC2)no1,0.9,7,40*
Cc1ccc(C)n1-c1ccc(C(=O)O)c(O)c1,.,103*,.
O=C(c1ccc(F)cc1)N1CCN(Cc2ccco2)CC1,.,5,.
